# Reference: PMC4719142 (ACS Chemical Biology, 2015)
# Assays:
# L363 cells = test: Cell viability; type: cell-based, Human; settings: L363, 72 h treatment, four replicates ± SEM
# In short: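 MTS viability run in quadruplicate at the stated times and doses. Lines were grown in RPMI-1640 with 2 mM L-glutamine, 10% FBS and penicillin/streptomycin at 37 °C, 5% CO2. MTS reagent was added directly for 90 min at 37 °C. Formazan absorbance was read at 500 nm. Viability was normalised to DMSO-treated wells.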
# several other cell lines = settings: literature values across several other cell lines ref 33, 34; cited from earlier work
smiles,measurement,setting,value
CN(C)c1ccc(Nc2c3ccc(NC(=O)CCN4CCCC4)cc3nc3cc(NC(=O)CCN4CCCC4)ccc23)cc1 [BRACO-19],IC50,L363 cells,15.3 ± 4.3 µM
same,IC50,several other cell lines,1 to 13 µM
